According to ChEMBL document CHEMBL1124444, “Hydroxyacetophenone-derived antagonists of the peptidoleukotrienes” (1989):
Calls of active or inactive are those of the source. The calls are words filed in the database; no cut-off is given here.

Experiments:
Cavia porcellus [1] = species: Cavia porcellus; assay: Percent inhibition of the leukotriene D4 (LTD4)-induced contraction of guinea pig tracheal spirals at 5 uM concentration; assay type: functional; conditions: Trachea
Outline: (§1)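 Guinea pig tracheal spirals were split into paired sections in 10 mL baths of modified Krebs at 37 °C, gassed with 95% O₂/5% CO₂, under 2 g resting tension. After 60 min equilibration (washes every 15 min), reproducible contractions to 8 nM LTD₄ or 8 nM LTE₄ were obtained. Compound was added for 10 min, then agonist challenge repeated; percent inhibition is relative to the vehicle-treated paired section.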

Cavia porcellus [2] = species: Cavia porcellus; assay: Percent inhibition of the leukotriene E4 (LTE4)-induced contraction of guinea pig tracheal spirals at 5 uM concentration; assay type: functional; conditions: Trachea; outline: as §1
Cavia porcellus [3] = assay: Compound (50 mg/kg, intraperitoneally) was tested in spontaneously breathing, conscious guinea pigs challenged with aerosolized LTD4 (60-min pretreatment); assay type: functional
Cavia porcellus [4] = species: Cavia porcellus; assay: Percent inhibition of the leukotriene E4 (LTE4)-induced contraction of guinea pig tracheal spirals at 1 uM concentration; assay type: functional; conditions: Trachea; outline: as §1
[5] = biological target: T1, Cysteinyl leukotriene receptor 1 (Cavia porcellus) (UniProt Q2NNR5); assay: Dissociation constant (KB) […] was evaluated in vitro in isolated guinea pig tracheal strips
T1 sequence (whole entry): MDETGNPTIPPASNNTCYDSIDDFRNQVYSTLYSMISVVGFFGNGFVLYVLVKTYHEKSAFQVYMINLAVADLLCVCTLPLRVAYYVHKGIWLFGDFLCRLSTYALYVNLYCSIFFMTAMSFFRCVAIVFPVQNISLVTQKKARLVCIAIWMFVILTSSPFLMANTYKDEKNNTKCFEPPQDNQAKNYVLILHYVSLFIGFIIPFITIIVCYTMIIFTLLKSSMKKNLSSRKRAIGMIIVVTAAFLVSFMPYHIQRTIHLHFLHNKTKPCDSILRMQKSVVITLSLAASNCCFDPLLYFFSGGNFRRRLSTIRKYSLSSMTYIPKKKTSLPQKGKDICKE

Cavia porcellus [6] = species: Cavia porcellus; assay: Percent inhibition of the leukotriene D4 (LTD4)-induced contraction of guinea pig tracheal spirals at 10 uM concentration; NS means data was not statistically significant.; assay type: functional; conditions: Trachea; outline: as §1
Cavia porcellus [7] = species: Cavia porcellus; assay: Percent inhibition of the leukotriene E4 (LTE4)-induced contraction of guinea pig tracheal spirals at 10 uM concentration; assay type: functional; conditions: Trachea; outline: as §1
Cavia porcellus [8] = species: Cavia porcellus; assay: Percent inhibition of the leukotriene E4 (LTE4)-induced contraction of guinea pig tracheal spirals at 50 uM concentration; assay type: functional; conditions: Trachea; outline: as §1
Cavia porcellus [9] = assay: Compound (50 mg/kg, intraperitoneally) was tested in spontaneously breathing, conscious guinea pigs challenged with aerosolized LTD4 (30-min pretreatment); assay type: functional
Cavia porcellus [10] = species: Cavia porcellus; assay: Percent inhibition of the leukotriene D4-induced contraction of guinea pig tracheal spirals at 4 uM concentration; assay type: functional; conditions: Trachea; outline: as §1
Cavia porcellus [11] = assay: Compound (50 mg/kg, intraperitoneally) was tested in spontaneously breathing, conscious guinea pigs challenged with aerosolized LTD4 (60-min pretreatment); NS means data were not statistically significant.; assay type: functional, organism-based
Cavia porcellus [12] = species: Cavia porcellus; assay: Inhibition of the leukotriene D4 (LTD4)-induced contraction of guinea pig tracheal spirals at 10 uM concentration; assay type: functional; conditions: Trachea; outline: as §1
Cavia porcellus [13] = species: Cavia porcellus; assay: Percent inhibition of the leukotriene E4 (LTE4)-induced contraction of guinea pig tracheal spirals at 50 uM concentration; NS means data was not statistically significant; assay type: functional; conditions: Trachea; outline: as §1
Cavia porcellus [14] = species: Cavia porcellus; assay: Percent inhibition of the leukotriene D4 (LTD4)-induced contraction of guinea pig tracheal spirals at 4 uM concentration; assay type: functional; conditions: Trachea; outline: as §1
Cavia porcellus [15] = species: Cavia porcellus; assay: Percent inhibition of the leukotriene E4 (LTE4)-induced contraction of guinea pig tracheal spirals at 1 uM concentration; conditions: Trachea
Cavia porcellus [16] = species: Cavia porcellus; assay: Percent inhibition of the leukotriene E4 (LTE4)-induced contraction of guinea pig tracheal spirals at 10 uM concentration; NS means data was not statistically significant; assay type: functional; conditions: Trachea; outline: as §1
Cavia porcellus [17] = species: Cavia porcellus; assay: Percent inhibition of the leukotriene D4 (LTD4)-induced contraction of guinea pig tracheal spirals at 100 uM concentration; assay type: functional; conditions: Trachea; outline: as §1
Cavia porcellus [18] = species: Cavia porcellus; assay: Percent inhibition of the leukotriene E4 -induced contraction of guinea pig tracheal spirals at 1 uM concentration; assay type: functional; conditions: Trachea; outline: as §1
Cavia porcellus [19] = species: Cavia porcellus; assay: Percent inhibition of the leukotriene E4 -induced contraction of guinea pig tracheal spirals at 10 uM concentration; assay type: functional; conditions: Trachea; outline: as §1
Cavia porcellus [20] = species: Cavia porcellus; assay: Percent inhibition of the leukotriene D4 (LTD4)-induced contraction of guinea pig tracheal spirals at 10 uM concentration; NS meana data was not statistically significant; assay type: functional; conditions: Trachea; outline: as §1
Cavia porcellus [21] = species: Cavia porcellus; assay: Percent inhibition of the leukotriene D4 (LTD4)-induced contraction of guinea pig tracheal spirals at 1 uM concentration; assay type: functional; conditions: Trachea; outline: as §1
Cavia porcellus [22] = species: Cavia porcellus; assay: Percent inhibition of the leukotriene D4 (LTD4)-induced contraction of guinea pig tracheal spirals at 10 uM concentration; NS means data was not statistically significant; assay type: functional; conditions: Trachea; outline: as §1
Cavia porcellus [23] = species: Cavia porcellus; assay: Percent inhibition of the leukotriene D4 (LTD4)-induced contraction of guinea pig tracheal spirals at 4 uM concentration; NS means data was not statistically significant; assay type: functional; conditions: Trachea; outline: as §1
Cavia porcellus [24] = species: Cavia porcellus; assay: Percent inhibition of the leukotriene E4 (LTE4)-induced contraction of guinea pig tracheal spirals at 50 uM concentration; NS means data was not statistically significant.; assay type: functional; conditions: Trachea; outline: as §1

Compound `C/C=C(\c1ccccc1)c1c(OCc2ccc(C(=O)O)cc2OC)ccc(C(C)=O)c1O` has an inhibition at 5 µM (Cavia porcellus [1]) of 24%.

`C=C(C)Cc1c(OCc2ccc(C(=O)O)cc2OC)ccc(C(C)=O)c1O` was tested, and the inhibition at 5 µM (Cavia porcellus [2]) was 82%, the Protection (Cavia porcellus [3]) was 30% and the inhibition at 1 µM (Cavia porcellus [4]) was 35%. It also gave a Kb [5] of 1640 nM.

For `CCCc1c(OCCC[S+]([O-])CC(=O)O)ccc(C(C)=O)c1O` (stereo unspecified), the inhibition (Cavia porcellus [6]) was “Not statistically significant”.

For `CCCN(Cc1ccc(C(=O)O)cc1OC)c1ccc(C(C)=O)c(O)c1`, the inhibition at 10 µM (Cavia porcellus [7]) was 24% and the inhibition at 50 µM (Cavia porcellus [8]) was 35%.

`CCCc1c(OCC(O)COc2ccc3c(=O)cc(C(=O)O)oc3c2CCC)ccc(C(C)=O)c1O` (stereo unspecified) [FPL-55712] was tested, and the Protection (Cavia porcellus [9]) was 32%, the inhibition at 4 µM (Cavia porcellus [10]) was 62% and the Protection (Cavia porcellus [11]) was “inactive”.

In the case of `CCCc1c(OCc2ccc(C(=O)O)cc2F)ccc(C(C)=O)c1O`, the Protection (Cavia porcellus [9]) is reported as 18%, the Protection (Cavia porcellus [3]) is reported as 0% and the inhibition at 10 µM (Cavia porcellus [12]) is reported as 99%. The Kb [5] was 520 nM.

For `CCCc1c(OCc2ccc(C(=O)O)cc2OC)ccc(CCC(=O)O)c1O`, the inhibition (Cavia porcellus [13]) was “Not statistically significant”.

`CCCc1c(OCc2cccc(/C=C/C(=O)O)c2)ccc(C(C)=O)c1O` was tested, and the Protection (Cavia porcellus [9]) was 19%, the inhibition at 4 µM (Cavia porcellus [14]) was 66% and the inhibition at 1 µM (Cavia porcellus [15]) was 41%. It also gave a Kb [5] of 630 nM.

`CCCc1c(OCc2ccc(C(=O)O)cc2OC)ccc(C(=O)Oc2ccccc2)c1O` was tested, and the inhibition (Cavia porcellus [16]) was “Not statistically significant”.

With `CCCc1c(OCc2cc(/C=C\C(=O)O)ccc2OC)ccc(C(C)=O)c1O` the inhibition at 1 µM (Cavia porcellus [15]) was 14% and the inhibition at 10 µM (Cavia porcellus [12]) was 28%.

`CCCc1c(OCC(O)CNC(CS)C(=O)NCC(=O)O)ccc(C(C)=O)c1O` (stereo unspecified) showed an inhibition at 100 µM (Cavia porcellus [17]) of 33%.

Work on `COc1cc(C(=O)O)ccc1COc1ccc(C(C)=O)c(O)c1Cc1ccccc1` yielded an inhibition at 1 µM (Cavia porcellus [18]) of 39% and an inhibition at 10 µM (Cavia porcellus [19]) of 100%.

`COc1cc(C(=O)O)ccc1COc1ccc(C(C)=O)c(O)c1` was tested, and the inhibition (Cavia porcellus [20]) was “Not statistically significant”.

With `CCCc1c(OCc2ccccc2C(=O)O)ccc(C(C)=O)c1O` the inhibition at 100 µM (Cavia porcellus [17]) was 91% and the inhibition (Cavia porcellus [6]) was “Not statistically significant”.

`CCCc1c(OCc2ccc(/C=C/C(=O)O)cc2)ccc(C(C)=O)c1O` gave a Protection (Cavia porcellus [3]) of 34%, an inhibition at 1 µM (Cavia porcellus [15]) of 48% and a Kb [5] of 570 nM.

`CCC(C)c1c(OCc2ccc(C(=O)O)cc2OC)ccc(C(C)=O)c1O` (stereo unspecified) showed an inhibition at 5 µM (Cavia porcellus [1]) of 85% and an inhibition at 10 µM (Cavia porcellus [12]) of 100%.

Compound `CCCc1c(OCc2ccc(C(=O)O)c(Br)c2)ccc(C(C)=O)c1O` has a Protection (Cavia porcellus [3]) of 69%, an inhibition at 1 µM (Cavia porcellus [21]) of 30% and a Kb [5] of 170 nM.

In the case of `COc1cc(C(=O)O)ccc1COc1ccc2c(C)cc(=O)oc2c1`, the inhibition (Cavia porcellus [22]) is reported as “Not statistically significant”.

With `CCCc1c(OCc2ccc(C(=O)O)c(OC)c2)ccc(C(C)=O)c1O` the inhibition (Cavia porcellus [23]) was “Not statistically significant” and the inhibition at 10 µM (Cavia porcellus [12]) was 44%.

For `COc1cc(C(=O)O)ccc1COc1ccc(C(C)=O)c(O)c1CCCC(=O)O`, the inhibition (Cavia porcellus [24]) was “Not statistically significant”.
